Laboratory results: ChEMBL document CHEMBL1275417, “Biological activities of novel gyrase inhibitors of the aminocoumarin class” (Antimicrob Agents Chemother, 2008)
Converted amounts (≈) assume the structure as drawn.

Legend:
DNA gyrase subunit B = DNA gyrase subunit B (Escherichia coli, UniProt P0AES6); test: Inhibition of Escherichia coli JM109 DNA gyrase subunit B assessed as ATP hydrolysis by ATPase assay
[1] = biological target: DNA gyrase subunit A (Escherichia coli K-12) (UniProt P0AES4); test: Inhibition of Escherichia coli K-12 DNA gyrase A expressed in Escherichia coli DC2 assessed as compound concentration required for => 4-fold induction of luxCDABE operon by reported gene assay
Chain of DNA gyrase subunit A (Escherichia coli K-12) (P0AES4 whole entry, the tested form may be a part): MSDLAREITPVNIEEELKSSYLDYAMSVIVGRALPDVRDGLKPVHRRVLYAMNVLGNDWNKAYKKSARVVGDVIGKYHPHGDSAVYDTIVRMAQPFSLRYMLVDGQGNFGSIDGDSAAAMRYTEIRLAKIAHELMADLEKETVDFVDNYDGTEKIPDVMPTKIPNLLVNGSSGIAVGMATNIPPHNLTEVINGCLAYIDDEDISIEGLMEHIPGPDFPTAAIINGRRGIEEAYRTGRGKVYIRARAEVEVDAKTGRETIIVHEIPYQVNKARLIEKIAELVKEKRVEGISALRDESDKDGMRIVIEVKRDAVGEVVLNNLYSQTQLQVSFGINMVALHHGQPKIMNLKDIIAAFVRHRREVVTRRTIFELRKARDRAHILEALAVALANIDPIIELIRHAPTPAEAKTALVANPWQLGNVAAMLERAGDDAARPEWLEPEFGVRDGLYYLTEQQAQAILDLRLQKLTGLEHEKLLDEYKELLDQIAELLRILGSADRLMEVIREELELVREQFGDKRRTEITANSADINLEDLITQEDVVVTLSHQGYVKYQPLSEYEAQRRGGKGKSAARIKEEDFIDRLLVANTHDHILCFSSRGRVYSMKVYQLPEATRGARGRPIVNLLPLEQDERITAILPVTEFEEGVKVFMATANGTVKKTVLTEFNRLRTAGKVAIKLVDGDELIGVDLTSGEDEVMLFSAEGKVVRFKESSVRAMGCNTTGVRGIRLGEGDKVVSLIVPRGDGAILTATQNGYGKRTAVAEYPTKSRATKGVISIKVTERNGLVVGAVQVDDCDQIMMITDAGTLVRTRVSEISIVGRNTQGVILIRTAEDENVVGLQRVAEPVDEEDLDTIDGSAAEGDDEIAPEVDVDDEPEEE
Outline: (§1)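 E. coli DC2 carrying a gyrA or sulA promoter–luxCDABE (Photorhabdus) fusion plasmid. Grown overnight at 37°C in LB with 2 μg/ml tetracycline, then diluted 1:100 in LB without tetracycline and precultured 1.5 h at 37°C. Compounds were added from DMSO stocks to 1% final DMSO and incubated 5 h at 37°C. Bioluminescence was divided by A595, and induction factor is the treated/untreated ratio. The value is the lowest test concentration giving ≥4-fold induction.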

[2] = biological target: T1, Cell division inhibitor SulA (Escherichia coli K-12) (UniProt P0AFZ5); test: Inhibition of Escherichia coli K-12 DNA sulA expressed in Escherichia coli DC2 assessed as compound concentration required for => 4-fold induction of luxCDABE operon by reported gene assay; outline: as §1
T1 sequence (whole entry): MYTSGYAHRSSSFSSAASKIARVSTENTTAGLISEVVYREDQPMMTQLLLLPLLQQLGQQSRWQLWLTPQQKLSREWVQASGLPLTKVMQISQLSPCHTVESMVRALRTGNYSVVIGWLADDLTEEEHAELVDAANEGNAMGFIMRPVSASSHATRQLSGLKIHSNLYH

Staphylococcus aureus [3] = test: Antibacterial activity against Staphylococcus aureus ATCC 29213 by broth microdilution method; type: functional
Staphylococcus aureus [4] = test: Antibacterial activity against Staphylococcus aureus ATCC 43300 by broth microdilution method; type: functional
Staphylococcus aureus [5] = test: Antibacterial activity against Staphylococcus aureus 80CR5 by broth microdilution method; type: functional
Streptococcus pneumoniae [6] = test: Antibacterial activity against Streptococcus pneumoniae ATCC 49619 by broth microdilution method; type: functional
Streptococcus pneumoniae [7] = test: Antibacterial activity against Streptococcus pneumoniae SL336-T by broth microdilution method; type: functional
Streptococcus pneumoniae [8] = test: Antibacterial activity against Streptococcus pneumoniae TUPELO by broth microdilution method; type: functional
Enterococcus faecalis = test: Antibacterial activity against Enterococcus faecalis ATCC 29212 by broth microdilution method; type: functional
Enterococcus faecium = test: Antibacterial activity against Enterococcus faecium ATCC 19434 by broth microdilution method; type: functional
Escherichia coli [9] = test: Antibacterial activity against Escherichia coli ATCC 25922 by broth microdilution method; type: functional
Escherichia coli [10] = test: Antibacterial activity against Escherichia coli UB1005 by broth microdilution method; type: functional
Escherichia coli [11] = test: Antibacterial activity against Escherichia coli DC2 by broth microdilution method; type: functional
Klebsiella pneumoniae = test: Antibacterial activity against Klebsiella pneumoniae ATCC 27736 by broth microdilution method; type: functional
Pseudomonas aeruginosa [12] = test: Antibacterial activity against Pseudomonas aeruginosa ATCC 27853 by broth microdilution method; type: functional
Pseudomonas aeruginosa [13] = test: Antibacterial activity against Pseudomonas aeruginosa K799/WT by broth microdilution method; type: functional
Pseudomonas aeruginosa [14] = test: Antibacterial activity against Pseudomonas aeruginosa K799/61 by broth microdilution method; type: functional
[15] = biological target: DNA gyrase (Escherichia coli); test: Inhibition of Escherichia coli JM109 DNA gyrase assessed as DNA triple helix formation by supercoiling assay

SMILES	IC50 (DNA gyrase subunit B)	Activity [1]	Activity [2]	MIC (Staphylococcus aureus [3])	MIC (Staphylococcus aureus [4])	MIC (Staphylococcus aureus [5])	MIC (Streptococcus pneumoniae [6])	MIC (Streptococcus pneumoniae [7])	MIC (Streptococcus pneumoniae [8])	MIC (Enterococcus faecalis)	MIC (Enterococcus faecium)	MIC (Escherichia coli [9])	MIC (Escherichia coli [10])	MIC (Escherichia coli [11])	MIC (Klebsiella pneumoniae)	MIC (Pseudomonas aeruginosa [12])	MIC (Pseudomonas aeruginosa [13])	MIC (Pseudomonas aeruginosa [14])	IC50 [15]
CO[C@@H]1[C@@H](OC(=O)c2ccc(C)[nH]2)[C@@H](O)[C@H](Oc2ccc3c(O)c(NC(=O)c4ccc(N)c(C)c4)c(=O)oc3c2C)OC1(C)C	0.152 µM	25 µM	50 µM	1 mg/L (≈ 1.61 µM)	1 mg/L (≈ 1.61 µM)	> 32 mg/L	4 mg/L (≈ 6.43 µM)	4 mg/L (≈ 6.43 µM)	4 mg/L (≈ 6.43 µM)	8 mg/L (≈ 12.9 µM)	> 32 mg/L	> 32 mg/L	> 32 mg/L	> 32 mg/L	> 32 mg/L	> 32 mg/L	> 32 mg/L	4 mg/L (≈ 6.43 µM)	0.044 µM
CO[C@@H]1[C@@H](OC(=O)c2ccc(C)[nH]2)[C@@H](O)[C@H](Oc2ccc3c(O)c(NC(=O)c4ccc(SC)cc4)c(=O)oc3c2Cl)OC1(C)C	0.084 µM	3.1 µM	12.5 µM	0.125 mg/L (≈ 0.19 µM)	0.25 mg/L (≈ 0.379 µM)	32 mg/L (≈ 48.6 µM)	2 mg/L (≈ 3.03 µM)	4 mg/L (≈ 6.07 µM)	16 mg/L (≈ 24.3 µM)	32 mg/L (≈ 48.6 µM)	> 32 mg/L	> 32 mg/L	> 32 mg/L	8 mg/L (≈ 12.1 µM)	> 32 mg/L	> 32 mg/L	> 32 mg/L	2 mg/L (≈ 3.03 µM)	0.02 µM
COc1cc(/C=C/C(=O)Nc2c(O)c3ccc(O[C@@H]4OC(C)(C)[C@H](OC)[C@@H](OC(=O)c5ccc(C)[nH]5)[C@H]4O)c(Cl)c3oc2=O)ccc1O	0.263 µM	6.3 µM	3.1 µM	0.5 mg/L (≈ 0.73 µM)	0.5 mg/L (≈ 0.73 µM)	> 32 mg/L	8 mg/L (≈ 11.7 µM)	8 mg/L (≈ 11.7 µM)	16 mg/L (≈ 23.4 µM)	32 mg/L (≈ 46.7 µM)	> 32 mg/L	> 32 mg/L	> 32 mg/L	16 mg/L (≈ 23.4 µM)	> 32 mg/L	> 32 mg/L	> 32 mg/L	2 mg/L (≈ 2.92 µM)	0.043 µM
CO[C@@H]1[C@@H](OC(=O)c2ccc(C)[nH]2)[C@@H](O)[C@H](Oc2ccc3c(O)c(NC(=O)c4ccc(O)c(NC(=O)C(C)C)c4)c(=O)oc3c2Cl)OC1(C)C	0.073 µM	3.1 µM	3.1 µM	2 mg/L (≈ 2.8 µM)	4 mg/L (≈ 5.6 µM)	> 32 mg/L	4 mg/L (≈ 5.6 µM)	8 mg/L (≈ 11.2 µM)	16 mg/L (≈ 22.4 µM)	32 mg/L (≈ 44.8 µM)	> 32 mg/L	> 32 mg/L	> 32 mg/L	16 mg/L (≈ 22.4 µM)	> 32 mg/L	> 32 mg/L	> 32 mg/L	1 mg/L (≈ 1.4 µM)	0.041 µM
COc1cc(C(=O)Nc2c(O)c3ccc(O[C@@H]4OC(C)(C)[C@H](OC)[C@@H](OC(=O)c5ccc(C)[nH]5)[C@H]4O)c(C)c3oc2=O)ccc1O	0.086 µM	12.5 µM	12.5 µM	≤ 0.06 mg/L	0.25 mg/L (≈ 0.391 µM)	> 32 mg/L	1 mg/L (≈ 1.57 µM)	2 mg/L (≈ 3.13 µM)	4 mg/L (≈ 6.26 µM)	8 mg/L (≈ 12.5 µM)	> 32 mg/L	> 32 mg/L	> 32 mg/L	16 mg/L (≈ 25.1 µM)	> 32 mg/L	> 32 mg/L	> 32 mg/L	2 mg/L (≈ 3.13 µM)	0.025 µM
